TRPC4 inh = inhibitors of mouse TRPC4 channel; Q9QUQ5; HEK293 TRPC4beta/mu-opioid, DAMGO-evoked Fluo4 calcium flux; stronger effect = lower value; B-score at 10 µM; 300,000 tested, 0.39% active;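 active means B-score over 3 SD under the library average, no early fluorescence shift, positive overall ratio signal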
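System: stable TRPC4beta/mu-opioid receptor HEK293 cells; Dosing: single-point compound dosing; Measured by: Fluo4 Ca2+ flux fluorescence; Read-out basis: per-well B score of integrated baseline-normalized Fluo4 ratio.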
TRPC4 act = TRPC4 (mouse) channel activation; AID 2237; 310,000 tested, 0.49% active; HEK293 TRPC4beta/mu-opioid, Fluo4 calcium fluorescence; stronger effect = higher value; B-score at 10 µM;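 active means B-score above 5 SD of library B-scores, and initial fluorescence ratio not above library mean plus 5 SD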;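 further: positive B-score marks a calcium rise read as TRPC4 activation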
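system = HEK293 cells stably co-expressing mouse TRPC4beta and mu-opioid receptor | schedule = Fluo4 dye loading 45 min at room temperature, 110 s recording | measure = B-scored integrated calcium fluorescence ratio | signal = Fluo4 calcium-sensitive dye fluorescence, kinetic, 1 Hz baseline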
TRPC6 inh = blocks the mouse TRPC6 cation channel. HEK293-TRPC6, membrane potential dye, ACh-evoked depolarization; stronger effect = lower value. 310,000 tested, 1.1% active. Q61143. B-score at 10 µM;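 active means B-score under library mean minus 3 SD, initial fluorescence not abnormally high, positive integrated signal ratio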;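 further: B-score derived from integrated fluorescence ratio over the kinetic read; more negative B-score means stronger inhibition of depolarization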
Target sequence (Q61143 whole entry, looked up): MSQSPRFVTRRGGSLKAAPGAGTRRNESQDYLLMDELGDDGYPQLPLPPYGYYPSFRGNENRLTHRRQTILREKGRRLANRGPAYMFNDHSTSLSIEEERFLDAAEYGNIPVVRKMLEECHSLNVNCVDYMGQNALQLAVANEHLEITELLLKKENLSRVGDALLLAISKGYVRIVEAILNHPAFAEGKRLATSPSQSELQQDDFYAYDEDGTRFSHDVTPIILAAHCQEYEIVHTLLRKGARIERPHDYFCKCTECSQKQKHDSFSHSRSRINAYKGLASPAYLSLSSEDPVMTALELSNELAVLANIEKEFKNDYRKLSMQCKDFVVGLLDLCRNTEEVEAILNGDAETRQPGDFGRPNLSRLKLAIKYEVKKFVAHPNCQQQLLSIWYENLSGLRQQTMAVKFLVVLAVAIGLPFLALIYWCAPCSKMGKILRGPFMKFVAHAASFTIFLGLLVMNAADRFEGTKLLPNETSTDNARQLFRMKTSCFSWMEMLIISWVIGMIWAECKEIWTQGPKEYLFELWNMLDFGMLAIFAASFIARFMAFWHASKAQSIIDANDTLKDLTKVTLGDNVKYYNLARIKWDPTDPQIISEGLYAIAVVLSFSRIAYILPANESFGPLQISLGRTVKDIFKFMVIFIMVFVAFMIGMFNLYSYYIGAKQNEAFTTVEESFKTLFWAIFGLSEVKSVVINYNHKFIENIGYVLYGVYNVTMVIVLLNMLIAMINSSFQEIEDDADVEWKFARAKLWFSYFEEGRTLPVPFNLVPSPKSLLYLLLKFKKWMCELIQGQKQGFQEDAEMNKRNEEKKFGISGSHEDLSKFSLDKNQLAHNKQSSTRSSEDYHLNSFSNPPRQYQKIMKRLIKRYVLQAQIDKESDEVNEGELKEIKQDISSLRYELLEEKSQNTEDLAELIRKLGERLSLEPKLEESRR
TRPC4 PAM = allosterically enhances the mouse TRPC4 cation channel. AID 2227. 310,000 tested, 0.42% active. B-score at 10 µM. HEK293 TRPC4beta/mu-opioid, DAMGO EC20, Fluo-4 Ca2+ flux; stronger effect = higher value. Q9QUQ5;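 active means B-score of calcium response area above 5 SD of library B-scores, with initial fluorescence ratio within 5 SD of library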;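 further: B-score of integrated fluorescence ratio over time as area under calcium response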
TRPC6 activator = mouse TRPC6 channel activation; HEK293-TRPC6 membrane potential dye fluorescence; stronger effect = higher value; B-score at 10 µM; 310,000 tested, 0.13% active;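 active means B-score of the integrated fluorescence ratio above library mean plus 3 SD, and starting fluorescence ratio within library mean plus 5 SD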;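 further: higher score means more depolarization so channel activation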
TRPC4 sel inh 2 = second check of whether TRPC6 inhibitors also affect mouse TRPC4; 920 tested, 42% active; HEK293 TRPC4/MOR, membrane potential dye fluorescence; channel activated by saturating DAMGO dose; inhibition, % at 10 µM; shares compounds with TRPC6 inh;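 active means compounds whose fluorescence signal differed from control wells by over 3 SD, either direction, in both duplicate plates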
TRPC4 spec = selectivity of TRPC6 inhibitors: effect on mouse TRPC4 | HEK293 TRPC4/mu-opioid, membrane potential fluorescence | AID 2777 | shares compounds with TRPC6 inh | 920 tested, 61% active | activity change, negative = inhibition, % at 10 µM;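 active means rise or fall in signal beyond 3 SD of buffer-only wells in both replicate plates, either sign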;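 further: integrated kinetic ratio of fluorescence range over baseline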
HEK293 MPD ctr 2-1 = second check of TRPC6 inhibitor effects in parental HEK293 cells. parental HEK293 membrane potential dye fluorescence; maximal acetylcholine challenge after compound addition. signal change vs control, % at 10 µM. AID 2779. 920 tested, 31% active. shares compounds with TRPC6 inh;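 active means membrane potential signal moving either way by over 3 SD of the maximum-effect control, in both duplicate plates, meaning non-specific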
HEK293 MPD ctr-1 = parental HEK293 nonspecific activity of TRPC6 inhibitors; parental HEK293 membrane potential dye fluorescence; shares compounds with TRPC6 inh; membrane potential signal change, % at 10 µM; 920 tested, 60% active;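 active means membrane potential signal shifting up or down by more than 3 SD of buffer-only wells, on both duplicate plates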
HEK293 MPD ctr-2 = counter-screen for TRPC6 modulators: effect in parental HEK293 cells; membrane potential signal change, % at 10 µM; 2,400 tested, 51% active; membrane potential dye fluorescence; shares compounds with TRPC6 inh;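 active means membrane potential signal moves up or down beyond 5 SD from buffer-only wells, on both duplicate plates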
HEK293 MPD ctr 2-2 = parental HEK293 nonspecific activity of TRPC6 modulators, second screen | membrane potential dye fluorescence; after compound, maximal acetylcholine stimulation | shares compounds with TRPC6 inh | inhibition, % at 10 µM | 2,400 tested, 14% active;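 active means membrane potential signal drops by more than 5 SD from the mean control signal, in both duplicate plates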;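 further: plate controls were acetylcholine ECmax control wells for no effect and buffer only wells for full effect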
TRPC4/MOR mod = selectivity of TRPC6 modulators against mouse TRPC4 | shares compounds with TRPC6 inh | HEK293 TRPC4/mu-opioid, membrane potential fluorescence | percent change from control (negative = decrease, positive = increase), % at 10 µM | 2,400 tested, 69% active;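 active means membrane potential signal moved up or down beyond 5 SD of buffer control wells, in both duplicate plates, actives on both sides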;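 further: plate controls were assay buffer wells for no effect and DAMGO maximal-effect wells for full effect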
TRPC4/MOR inh 2 = second check of whether TRPC6 modulators also affect mouse TRPC4; shares compounds with TRPC6 inh; HEK293 TRPC4/mu-opioid, membrane potential dye fluorescence; stimulated with maximal-effect DAMGO; inhibition, % at 10 µM; 2,400 tested, 55% active; AID 488928;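 active means drop in membrane potential signal beyond 5 SD of the control wells in both duplicate plates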;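 further: TRPC4 counter screen for TRPC6 hits run under conditions tuned for TRPC6 not TRPC4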
TRPC6 inh conf = confirmation of mouse TRPC6 inhibitors | 3,300 tested, 43% active | shares compounds with TRPC6 inh | HEK293-TRPC6, membrane potential dye, ACh-evoked depolarization | AID 488960 | inhibition, % at 10 µM;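 active means fluorescence ratio falls more than 5 SD below the full-stimulation control mean, in both duplicate runs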;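 further: integrated fluorescence ratio of peak minus minimum over baseline after agonist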
TRPC6 act conf = mouse TRPC6 activator confirmation; shares compounds with TRPC6 inh; activation, % at 10 µM; 2,800 tested, 11% active; HEK293-TRPC6 membrane potential dye fluorescence, FDSS; AID 488961;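 active means ratio signal rise beyond 5 SD above unstimulated control wells' mean, seen in both duplicate runs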;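 further: plate controls were buffer EC0 wells for no effect and acetylcholine ECmax response for full effect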
* marks the source's active call; other numbers are inactive results; i = inactive; . = not tested or not shown; + = active, no number. Sampled rows, rich in hits. Any-hit rate of the full collection: about 2.3%.

SMILES	TRPC4 inh	TRPC4 act	TRPC6 inh	TRPC4 PAM	TRPC6 activator	HEK293 MPD ctr-2	HEK293 MPD ctr 2-2	TRPC4/MOR mod	TRPC4/MOR inh 2	TRPC6 inh conf	TRPC6 act conf	others
CC(=NCCCn1ccnc1)c1c(C)[nH]n(-c2ccc([N+](=O)[O-])cc2)c1=O	i	i	-5.46*	i	i	-208.5%*	i	-41.5%*	37.0%*	i	i
CCOC(=O)N1CCN(C(=O)CN2C(=O)COc3ccc(C(C)(C)C)cc32)CC1	i	i	-6.29*	i	i	94.5%*	i	17.5%*	i	54.5%*	.
Cc1ccc(O)c(Nc2c3ccccc3nc3ccccc23)c1	i	i	-5.59*	i	i	-92.0%*	i	-18.5%*	60.0%*	i	i
CN1CCN(S(=O)(=O)c2ccc(NC(=O)c3cccc(S(=O)(=O)N4CCCC4)c3)cc2)CC1	i	i	-5.46*	i	i	i	i	i	i	i	i
c1cnc2c(C3NCCc4c3[nH]c3ccccc43)cccc2c1 (stereo not drawn)	i	i	-6.6*	i	i	i	i	i	71.5%*	49.5%*	i
CCOC(=O)C1(Cc2cccc(OC)c2)CCN(Cc2cccn2-c2nccs2)CC1	i	i	-6.51*	i	i	207.0%*	i	33.5%*	86.0%*	i	.
CCC1(c2ccccc2)NC(=O)N(CC(=O)Nc2ccc(S(N)(=O)=O)cc2)C1=O (stereo not drawn)	i	i	i	i	i	.	.	.	.	.	.
CN(Cc1c(F)cccc1Cl)C(=O)c1ccc(NC(=O)CC2SC(N3CCCC3)=NC2=O)cc1 (stereo not drawn)	i	i	i	i	i	.	.	.	.	.	.
CC(=O)c1ccc(NC(=O)C2CCCN(S(=O)(=O)c3ccc(-n4cnnn4)cc3)C2)cc1 (stereo not drawn)	i	i	i	i	i	.	.	.	.	.	.
CCCCSc1nc2sc3c(c2c(=O)n1-c1ccccc1)CCN(C)C3	i	i	i	i	i	.	.	.	.	.	.
COc1cc(/C=C2/SC(=S)N(Cc3ccccc3)C2=O)cc(Cl)c1O	i	174*	i	37*	75.8*	+	i	520.5%*	i	i	555.0%*
COc1cc(/C=N/NC(=O)CNc2n[nH]c(=O)[nH]c2=O)ccc1O	i	i	i	i	i	.	.	.	.	.	.
Cc1ccc(S(=O)(=O)Nc2ccc(NC(=O)CN3CCCCC3)cc2)cc1	i	i	-6.75*	i	13.3*	i	i	8.5%*	i	83.0%*	118.5%*
Cc1ccc(Oc2ccc(NC(=O)Cn3ccsc3=N)cc2)cc1	i	60*	-8.29*	i	i	.	.	.	.	89.0%*	i	TRPC4 sel inh 2=29.0%*;TRPC4 spec=i;HEK293 MPD ctr 2-1=i;HEK293 MPD ctr-1=i
Cc1cc(N2CCOCC2)nc(N2CCOCC2)n1	i	i	i	i	i	.	.	.	.	.	.
COc1ccccc1CNC(=O)c1cc2c(=O)[nH]c3ccccc3c2n1C	i	i	i	i	i	.	.	.	.	.	.
CCN(CC)CCOc1ccccc1C(C)=O	i	i	i	i	i	.	.	.	.	.	.
CN(C)S(=O)(=O)c1cccc(C(=O)Nc2ccc(S(=O)(=O)N3CCCC3)cc2)c1	.	i	-5.24*	i	i	i	i	i	i	i	i
NC(=O)NC(=O)COC(=O)/C=C/c1cccc(Br)c1	i	i	i	i	i	.	.	.	.	.	.
O=C(CS(=O)(=O)c1cn(Cc2ccc(Cl)cc2)c2ccccc12)N1CCCC1	i	i	i	i	i	.	.	.	.	.	.
CC1CN(c2nn3c(=O)c4ccccc4nc3c3ccccc23)CC(C)O1 (stereo not drawn)	i	i	i	i	i	.	.	.	.	.	.
O=C(COc1ccccc1Cl)NCCCNC(=O)c1cccnc1	i	i	i	i	i	.	.	.	.	.	.
COc1cc(C(=O)Nc2ccc(NC(=O)c3cccc(Cl)c3)nc2)cc(OC)c1OC	i	i	-5.42*	i	i	i	i	i	i	i	i
CCOc1ccc(S(=O)(=O)NN=C2CCN(C(C)=O)CC2)cc1	i	i	i	i	i	.	.	.	.	.	.
O=C(Cc1ccc(Cl)cc1Cl)OCC(=O)N1CCN(C(=O)c2ccco2)CC1	i	i	i	i	i	.	.	.	.	.	.
COc1ccccc1NC(=O)Cc1ccc(-c2ccccc2)cc1	i	i	i	i	i	.	.	.	.	.	.
O=C(Nc1ccc2c(c1)CCC2)c1cnc(Cl)c(Cl)c1	i	i	i	i	i	.	.	.	.	.	.
Cc1cccn2c(=O)c3cc(C(=O)NC4CCCC4)c(=N)n(C4CCCC4)c3nc12	i	i	-5.19*	i	i	-151.0%*	i	-54.5%*	48.0%*	49.0%*	i
O=C(c1cccc([N+](=O)[O-])c1)N1CC2C3C=CC(C3)C2C1 (stereo not drawn)	i	i	i	i	i	.	.	.	.	.	.
